This note sets out measurements from ChEMBL document CHEMBL1629643, “Naturally occurring Class A ss-lactamases from the Burkholderia cepacia complex” (Antimicrob Agents Chemother, 2009).

What all share (format): functional
Assay [1] concerns Burkholderia cenocepacia. Kind of assay: Antimicrobial activity against Burkholderia cenocepacia 07-34 expressing beta-lactamase PenB1. A digest of the protocol: (§1)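 MICs measured by broth microdilution and by Etest on clinical B. cenocepacia isolates grown for 18 h in Trypticase soy broth (30°C and 37°C). Susceptibility was read against CLSI guidelines.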
Assay [2] deals with Burkholderia cenocepacia. In words: Antimicrobial activity against Burkholderia cenocepacia 09-54 expressing beta-lactamase PenB2. A digest of the protocol: as §1
The test system of assay [3] is Burkholderia cenocepacia. In words: Antimicrobial activity against Burkholderia cenocepacia 212 expressing beta-lactamase PenB3. The essentials:
as §1

Assay [4] concerns Burkholderia cenocepacia. In words: Antimicrobial activity against Burkholderia cenocepacia 5007902 expressing beta-lactamase PenB4. The essentials:
as §1

Assay [5] relates to Escherichia coli. Kind of assay: Antimicrobial activity against Escherichia coli TOP10 harboring beta-lactamase PenB1. A digest of the protocol: (§2)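 MICs by broth microdilution and Etest, interpreted per CLSI guidelines. Strains tested were host E. coli TOP10, and TOP10 carrying pBcSau13 (pBK-CMV vector, kanamycin-resistant) holding a Sau3AI fragment of B. cenocepacia 212 DNA that encodes PenB1.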

Assay [6] relates to Escherichia coli. Kind of assay: Antimicrobial activity against Escherichia coli TOP10. The essentials: as §2
The test system of assay [7] is Burkholderia cenocepacia. In words: Antimicrobial activity against Burkholderia cenocepacia 07-34 expressing beta-lactamase PenB1 in presence of 4 ug/ml beta-lactamase inhibitor clavulanic acid. A digest of the protocol:
(§3)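 Cultured in Trypticase soy broth at 30°C and 37°C for 18 h. MICs by broth microdilution and Etest, read against CLSI guidelines.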

The test system of assay [8] is Burkholderia cenocepacia. Kind of assay: Antimicrobial activity against Burkholderia cenocepacia 09-54 expressing beta-lactamase PenB2 in presence of 4 ug/ml beta-lactamase inhibitor clavulanic acid. A digest of the protocol: as §3
Assay [9] deals with Burkholderia cenocepacia. Kind of assay: Antimicrobial activity against Burkholderia cenocepacia 212 expressing beta-lactamase PenB3 in presence of 4 ug/ml beta-lactamase inhibitor clavulanic acid. The essentials:
as §3

Assay [10] deals with Burkholderia cenocepacia. In words: Antimicrobial activity against Burkholderia cenocepacia 5007902 expressing beta-lactamase PenB4 in presence of 4 ug/ml beta-lactamase inhibitor clavulanic acid. The essentials: as §3
Assay [11] concerns Escherichia coli. Kind of assay: Antimicrobial activity against Escherichia coli TOP10 harboring beta-lactamase PenB1 in presence of 4 ug/ml beta-lactamase inhibitor clavulanic acid. A digest of the protocol:
(§4)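 E. coli TOP10 host, either plain or carrying the pBK-CMV clone pBcSau13 with the B. cenocepacia 212 insert. MICs by broth microdilution and Etest, read against CLSI guidelines.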

Assay [12] relates to Escherichia coli. Kind of assay: Antimicrobial activity against Escherichia coli TOP10 in presence of 4 ug/ml beta-lactamase inhibitor clavulanic acid. The essentials: as §4

In brackets after ≈: the same amount, converted by molar mass.

Turning to `CC1(C)S[C@@H]2[C@H](NC(=O)[C@H](C(=O)O)c3ccsc3)C(=O)N2[C@H]1C(=O)O` [TICARCILLIN], the MIC was determined as 512 µg/mL (≈ 1330 µM) with Burkholderia cenocepacia [1]; 512 µg/mL (≈ 1330 µM) against Burkholderia cenocepacia [2]; 512 µg/mL (≈ 1330 µM) against Burkholderia cenocepacia [3]; 512 µg/mL (≈ 1330 µM) in the assay on Burkholderia cenocepacia [4]; 512 µg/mL (≈ 1330 µM) in the assay on Escherichia coli [5]; 4 µg/mL (≈ 10.4 µM) with Escherichia coli [6].

Turning to `CC1(C)S[C@@H]2[C@H](NC(=O)[C@H](N)c3ccc(O)cc3)C(=O)N2[C@H]1C(=O)O` [AMOXICILLIN], the MIC amounted to 512 µg/mL (≈ 1400 µM) in the assay on Burkholderia cenocepacia [1]; 512 µg/mL with Burkholderia cenocepacia [7]; 512 µg/mL (≈ 1400 µM) in the assay on Burkholderia cenocepacia [2]; 512 µg/mL in the assay on Burkholderia cenocepacia [8]; 512 µg/mL (≈ 1400 µM) against Burkholderia cenocepacia [3]; 512 µg/mL in the assay with Burkholderia cenocepacia [9]. The MIC worked out at 512 µg/mL (≈ 1400 µM) against Burkholderia cenocepacia [4]; 512 µg/mL in the assay on Burkholderia cenocepacia [10]; 512 µg/mL (≈ 1400 µM) with Escherichia coli [5]; 16 µg/mL in the assay on Escherichia coli [11]; 4 µg/mL (≈ 10.9 µM) in the assay on Escherichia coli [6]; 4 µg/mL in the assay on Escherichia coli [12].

With `CO/N=C(\C(=O)N[C@@H]1C(=O)N2C(C(=O)[O-])=C(C[N+]3(C)CCCC3)CS[C@H]12)c1csc(N)n1`, the MIC came out at 32 µg/mL (≈ 66.6 µM) in the assay with Burkholderia cenocepacia [1], 64 µg/mL (≈ 133 µM) against Burkholderia cenocepacia [2], 64 µg/mL (≈ 133 µM) in the assay on Burkholderia cenocepacia [3] and 1 µg/mL (≈ 2.08 µM) against Burkholderia cenocepacia [4].

On to `CO[C@@]1(NC(=O)Cc2cccs2)C(=O)N2C(C(=O)O)=C(COC(N)=O)CS[C@@H]21` [CEFOXITIN], for which the MIC in the assay with Burkholderia cenocepacia [1] worked out at 512 µg/mL (≈ 1200 µM); in the assay with Burkholderia cenocepacia [2], 512 µg/mL (≈ 1200 µM); against Burkholderia cenocepacia [3], 512 µg/mL (≈ 1200 µM); against Burkholderia cenocepacia [4] it was 512 µg/mL (≈ 1200 µM); against Escherichia coli [5], 8 µg/mL (≈ 18.7 µM); against Escherichia coli [6] it was 8 µg/mL (≈ 18.7 µM).

Consider `CO/N=C(\C(=O)N[C@@H]1C(=O)N2C(C(=O)O)=C(COC(C)=O)CS[C@H]12)c1csc(N)n1` [CEFOTAXIME], for which the minimal inhibitory concentration (MIC) in the assay with Burkholderia cenocepacia [1] is 1 µg/mL (≈ 2.2 µM); with Burkholderia cenocepacia [2], 512 µg/mL (≈ 1120 µM); with Burkholderia cenocepacia [3], 512 µg/mL (≈ 1120 µM); with Burkholderia cenocepacia [4], 4 µg/mL (≈ 8.78 µM); in the assay with Escherichia coli [5] it was 0.25 µg/mL (≈ 0.549 µM); in the assay on Escherichia coli [6], 0.06 µg/mL (≈ 0.132 µM).

Usually MIC stands for the lowest concentration that inhibits growth of the organism.
